Source: ChEMBL document CHEMBL3576863, “Structural requirements for bisphosphonate binding on hydroxyapatite: NMR study of bisphosphonate partial esters” (ACS Med Chem Lett, 2015)
Active and inactive are the calls of the source. The calls are words filed in the database; no cut-off is given here.

Test system: Hydroxyapatite
Assay: Binding affinity to hydroxyapatite at 3.2 to 3.7 mM after 1 hr by NMR analysis relative to control
Settings: not given
Procedure, shortened: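 Synthetic hydroxyapatite used as a bone model. Each bisphosphonate solution was mixed with HAP for 1 h. Percent HAP-bound was calculated from the solution concentration difference before and after incubation. Statistical comparison by t test.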

Activity | SMILES
70% | CC(O)(P(=O)(O)O)P(=O)(O)O [ETIDRONIC ACID]
70% | O=P(O)(O)CP(=O)(O)O
41.9% | O=P(O)(O)C(Cl)(Cl)P(=O)(O)O [CLODRONIC ACID]
70% | NCCCC(O)(P(=O)(O)O)P(=O)(O)O

Test system: Hydroxyapatite
Assay: Binding affinity to hydroxyapatite at 3.6 to 10.7 mM after 1 hr by NMR analysis relative to control
Settings: not given
Procedure, shortened: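 Hydroxyapatite (HAP) used as a synthetic bone surrogate. BP solution mixed with HAP for 1 h. Bound fraction expressed as percent of BP bound to HAP, calculated from the concentration difference of the BP solution before and after HAP incubation. Statistics by t test.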

SMILES | Activity
COP(=O)(OC)C(O)(CCCN)P(=O)(O)O (stereo unspecified) | 21.7%
COP(=O)(OC)C(C)(O)P(=O)(O)O (stereo unspecified) | 12.6%
COP(=O)(O)CP(=O)(O)OC | inactive
COP(=O)(O)C(C)(O)P(=O)(OC)OC (stereo unspecified) | inactive
COP(=O)(O)CP(=O)(O)O | 18.6%
COP(=O)(O)C(Cl)(Cl)P(=O)(O)O | inactive
COP(=O)(O)C(C)(O)P(=O)(O)OC (stereo unspecified) | 3.8%
COP(=O)(O)C(O)(CCCN)P(=O)(O)O (stereo unspecified) | 31%
COP(=O)(O)CP(=O)(OC)OC | inactive
CC(=O)NCCCC(OC(C)=O)(P(=O)(O)O)P(=O)(O)O | 47.7%
COP(=O)(O)C(C)(O)P(=O)(O)O (stereo unspecified) | 55.6%
CC(C)OP(=O)(OC(C)C)C(C)(O)P(=O)(O)O (stereo unspecified) | 11.4%
CC(O)(P(=O)(O)O)P(=O)(O)Oc1ccccc1 (stereo unspecified) | 48%
CC(C)OP(=O)(O)C(Cl)(Cl)P(=O)(O)O | inactive

Test system: not listed separately
Assay: Half life in human plasma at 0.015 mg/kg, iv
Format: ADME, organism-based
Settings: not given

half-life | SMILES
60 min | CC(O)(P(=O)(O)O)P(=O)(O)O [ETIDRONIC ACID]

Test system: not listed separately
Assay: Half life in human plasma at 2.5 to 4 mg/kg, iv
Format: ADME, organism-based
Settings: not given

half-life | SMILES
60 min | O=P(O)(O)C(Cl)(Cl)P(=O)(O)O [CLODRONIC ACID]

Test system: Homo sapiens
Assay: Half life in human plasma at 1 mg/kg, iv
Format: ADME, organism-based
Settings: in vivo

t1/2 | SMILES
1 h | NCCC(O)(P(=O)(O)O)P(=O)(O)O [PAMIDRONIC ACID]
